{"source": "paper PMC9683076", "about": "(Pharmacology Research & Perspectives, 2022)", "key": {"[1]": {"settings": "digoxin with the 3D regimen; cited from earlier work"}, "[2]": {"settings": "cited from earlier work"}, "P-gp": {"test_system": "P-gp", "settings": "cited from earlier work"}, "[3]": {"type": "in vivo, human (healthy adult subjects)"}, "[4]": {"settings": "2 mg single-dose sirolimus with ketoconazole 200 mg BID at steady state; cited from earlier work"}, "[5]": {"settings": "cited from earlier work", "remark": "listed apart in the source"}, "[6]": {"type": "in vivo, human (healthy adult subjects)", "method_in_brief": "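Single-centre, open-label, two-period study in healthy adults. Everolimus 0.75 mg given as a single dose alone on Period 1 Day 1. Blood concentrations gave Cmax, AUCinf, Tmax (median), C12 and t1/2. Natural-log parameters were compared by repeated-measures analysis.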", "remark": "listed apart in the source"}, "[7]": {"settings": "sirolimus 2 mg single dose alone, Period 1 Day 1, N = 11, blood, geometric mean (geometric %CV)"}, "[8]": {"settings": "sirolimus co-administered with the 3D regimen vs alone"}, "[9]": {"settings": "everolimus co-administered with the 3D regimen vs alone"}}, "note": "Where two headings read alike, the source gives them in different places.", "data": [{"smiles": "C[C@H]1O[C@@H](O[C@H]2[C@@H](O)C[C@H](O[C@H]3[C@@H](O)C[C@H](O[C@H]4CC[C@@]5(C)[C@H](CC[C@@H]6[C@@H]5C[C@@H](O)[C@]5(C)[C@@H](C7=CC(=O)OC7)CC[C@]65O)C4)O[C@@H]3C)O[C@@H]2C)C[C@H](O)[C@@H]1O", "note": "[digoxin]", "values": [{"measurement": "increase in AUC", "setting": "[1]", "value": "≤ 16", "unit": "%"}, {"measurement": "increase in Cmax", "setting": "[1]", "value": "≤ 16", "unit": "%"}]}, {"smiles": "Cc1ncc2n1-c1ccc(Cl)cc1C(c1ccccc1F)=NC2", "note": "[midazolam]", "values": [{"measurement": "increase in AUC", "setting": "[2]; midazolam co-administered with boceprevir", "value": 5.3, "unit": "fold"}, {"measurement": "increase in AUC", "setting": "[2]; midazolam co-administered with tipranavir/ritonavir", "value": 26.9, "unit": "fold"}]}, {"smiles": "CC(C)c1nc(CN(C)C(=O)N[C@H](C(=O)N[C@@H](Cc2ccccc2)C[C@H](O)[C@H](Cc2ccccc2)NC(=O)OCc2cncs2)C(C)C)cs1", "note": "[ritonavir]", "values": [{"measurement": "P-gp inhibition (in vitro data)", "setting": "P-gp", "value": "potential inhibitors of P‐gp"}]}, {"smiles": "Cc1cnc(C(=O)N[C@H]2CCCCC/C=C\\[C@@H]3C[C@@]3(C(=O)NS(=O)(=O)C3CC3)NC(=O)[C@@H]3C[C@@H](Oc4nc5ccccc5c5ccccc45)CN3C2=O)cn1", "note": "[paritaprevir]", "values": [{"measurement": "P-gp inhibition (in vitro data)", "setting": "P-gp", "value": "potential inhibitors of P‐gp"}]}, {"smiles": "CO[C@H]1C[C@@H]2CC[C@@H](C)[C@@](O)(O2)C(=O)C(=O)N2CCCC[C@H]2C(=O)O[C@H]([C@H](C)C[C@@H]2CC[C@@H](O)[C@H](OC)C2)CC(=O)[C@H](C)/C=C(\\C)[C@@H](O)[C@@H](OC)C(=O)[C@H](C)C[C@H](C)/C=C/C=C/C=C/1C", "note": "[Sirolimus, sirolimus]", "values": [{"measurement": "half-life", "setting": "[3]; human, blood, 2 mg, t 1/2, sirolimus 2 mg single dose alone, Period 1 Day 1, N = 11, blood, harmonic mean (pseudo-standard deviation)", "value": 96, "unit": "h"}, {"measurement": "AUC(0-inf)", "setting": "[3]; human, blood, oral, 2 mg", "value": 0.178, "unit": "µg·h/mL"}, {"measurement": "C24", "setting": "[3]; [7]", "value": "1.14 (29) ng/m"}, {"measurement": "Cmax", "setting": "[3]; [7]", "value": "6.66 (33) ng/ml"}, {"measurement": "t 1/2", "setting": "[3]; sirolimus 2 mg single dose alone, Period 1 Day 1, N = 11, blood, harmonic mean (pseudo-standard deviation)", "value": "96.3 (15) h"}, {"measurement": "Tmax", "setting": "[3]; sirolimus 2 mg single dose alone, Period 1 Day 1, N = 11, blood, median (range)", "value": "2.5 (1.5–4.0) h"}, {"measurement": "increase in dose-normalized AUCinf", "setting": "[3]; [8]", "value": 38, "unit": "fold"}, {"measurement": "increase in dose-normalized Cmax", "setting": "[3]; [8]", "value": 6.4, "unit": "fold"}, {"measurement": "increase in t 1/2", "setting": "[3]; [8]", "value": 2.6, "unit": "fold"}, {"measurement": "delay in Tmax", "setting": "[3]; sirolimus in the presence of the 3D regimen vs alone", "value": 3.5, "unit": "h"}, {"measurement": "increase in Cmax", "setting": "[4]", "value": 4.3, "unit": "fold"}, {"measurement": "half-life", "setting": "[5]; sirolimus", "value": "approximately 62 h"}]}, {"smiles": "CO[C@H]1C[C@@H]2CC[C@@H](C)[C@@](O)(O2)C(=O)C(=O)N2CCCC[C@H]2C(=O)O[C@H]([C@H](C)C[C@@H]2CC[C@@H](OCCO)[C@H](OC)C2)CC(=O)[C@H](C)/C=C(\\C)[C@@H](O)[C@@H](OC)C(=O)[C@H](C)C[C@H](C)/C=C/C=C/C=C/1C", "note": "[Everolimus, everolimus]", "values": [{"measurement": "increase in AUCinf", "setting": "[6]; [9]", "value": 27, "unit": "fold"}, {"measurement": "increase in Cmax", "setting": "[6]; [9]", "value": 4.7, "unit": "fold"}, {"measurement": "increase in t 1/2", "setting": "[6]; [9]", "value": 2.8, "unit": "fold"}, {"measurement": "delay in Tmax", "setting": "[6]; everolimus in the presence of the 3D regimen vs alone", "value": 1, "unit": "h"}, {"measurement": "AUC(0-inf)", "setting": "[6]; human, blood, 0.75 mg", "value": 0.0419, "unit": "µg·h/mL"}, {"measurement": "Cmax", "setting": "[6]; human, blood, 0.75 mg", "value": 3.33, "unit": "ng/mL"}, {"measurement": "concentration at 12 h", "setting": "[6]; human, blood, 0.75 mg", "value": 0.513, "unit": "ng/mL"}, {"measurement": "half-life", "setting": "[6]; human, blood, 0.75 mg, t 1/2, everolimus 0.75 mg single dose alone, Period 1 Day 1, N = 12, blood, harmonic mean (pseudo-standard deviation)", "value": 42, "unit": "h"}, {"measurement": "half-life", "setting": "[5]; everolimus", "value": "~30", "unit": "h"}]}, {"smiles": "COc1c(-c2ccc3cc(NS(C)(=O)=O)ccc3c2)cc(-n2ccc(=O)[nH]c2=O)cc1C(C)(C)C", "note": "[dasabuvir]", "values": [{"measurement": "P-gp inhibition (in vitro data)", "setting": "P-gp", "value": "potential inhibitors of P‐gp"}]}]}
